Test results from ChEMBL document CHEMBL1130051, “9-Benzyladenines: potent and selective cAMP phosphodiesterase inhibitors” (J Med Chem, 1997).

How the values were obtained:
[1] = target: T1, Phosphodiesterase 4 (Homo sapiens, UniProt P27815+Q08499+Q07343+Q08493); assay: Inhibition of phosphodiesterase 4 at 1 uM cAMP; assay type: protein assay
Summary of the method: (§1)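 Enzyme activity was measured at 1 μM substrate, and the drug concentration giving 50% inhibition was taken as the IC50. IC50 was calculated by linear regression (r = 0.95) as the mean of three determinations, with experimental error about 15%. Values above 200 μM were reported as ns.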

[2] = target: T2, Phosphodiesterase 3 (Homo sapiens, UniProt Q14432+Q13370); assay: Inhibition of phosphodiesterase 3 at 1 uM cAMP; assay type: protein assay; summary of the method: as §1
[3] = target: Phosphodiesterase 1 (Homo sapiens, UniProt P54750+Q01064+Q14123); assay: Inhibition of phosphodiesterase 1; assay type: protein assay; summary of the method: as §1
[4] = target: T3, cGMP-specific 3',5'-cyclic phosphodiesterase (Homo sapiens, UniProt O76074); assay: Inhibition of phosphodiesterase 5; summary of the method: as §1
[5] = target: T3, cGMP-specific 3',5'-cyclic phosphodiesterase; assay: Inhibition of Phosphodiesterase 5
[6] = target: T1, Phosphodiesterase 4; assay: Inhibition of Phosphodiesterase 4; assay type: protein assay
[7] = target: T4, Adenosine receptor A1 (Homo sapiens, UniProt P30542); assay: Displacement of [3H]CHA from Adenosine A1 receptor
T4 sequence (P30542 whole entry): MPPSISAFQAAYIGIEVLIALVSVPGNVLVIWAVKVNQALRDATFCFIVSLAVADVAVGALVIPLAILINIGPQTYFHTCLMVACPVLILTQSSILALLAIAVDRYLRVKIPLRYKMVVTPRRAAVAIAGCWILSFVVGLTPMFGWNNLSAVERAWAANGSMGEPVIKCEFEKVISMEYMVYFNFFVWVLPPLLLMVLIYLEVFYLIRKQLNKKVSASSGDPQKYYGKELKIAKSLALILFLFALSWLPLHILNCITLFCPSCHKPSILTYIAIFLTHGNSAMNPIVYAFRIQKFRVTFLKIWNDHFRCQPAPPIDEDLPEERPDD

[8] = target: GABA-A receptor; anion channel; assay: Displacement of [3H]diazepam from rat brain GABA-A benzodiazepine receptor
[9] = target: T2, Phosphodiesterase 3; assay: Inhibitory concentration against Phosphodiesterase 3 was tested by linear regression; assay type: protein assay; summary of the method: as §1
[10] = target: Adenosine A2 receptor (Homo sapiens, UniProt P29275+P29274); assay: Displacement of [3H]NECA from Adenosine A2 receptor; assay type: protein assay

Compound | IC50 [1] | IC50 [2] | further results
CCCCNc1ncnc2c1ncn2Cc1ccccc1F.Cl | 53 µM | > 200 µM | 
CNc1nc(C(F)(F)F)nc2c1ncn2Cc1ccccc1F | 0.04 µM | 380 µM | IC50 [3]: 40 µM; IC50 [4]: 5 µM
CCCCCC[C@@H]([C@@H](C)O)n1cnc2c(N)ncnc21 [EHNA] |  |  | Ki [5]: > 200 µM; Ki [6]: > 200 µM
CNc1ncnc2c1nc(C)n2Cc1ccccc1F.CS(=O)(=O)O | 54 µM | > 200 µM | 
CNc1ncnc2c1ncn2Cc1ccccc1F.CS(=O)(=O)O | 3 µM |  | IC50 [7]: > 100 µM; IC50 [8]: 13 µM; Ki [5]: 6.5 µM; IC50 [9]: 121 µM; IC50 [10]: > 100 µM; Ki [6]: 2 µM
CNc1nc(C(F)(F)F)nc2c1ncn2CCc1ccccc1 | 0.75 µM | > 200 µM | 

Continued, in another order:

IC50 [1] | IC50 [2] | Compound | further results
160 µM | > 200 µM | Nc1ncnc2c1ncn2Cc1ccccc1 [9-BENZYL-9H-ADENINE] | 
0.5 µM | > 200 µM | CNc1nc(-c2ccccc2)nc2c1ncn2Cc1ccccc1F.CS(=O)(=O)O | 
1.8 µM | 101 µM | Nc1nc(C(F)(F)F)nc2c1ncn2Cc1ccccc1 | 
11 µM | 331 µM | CNc1nc(C(F)(F)F)nc2c1ncn2C | 
4.6 µM | 339 µM | CNc1ncnc2c1ncn2Cc1ccccc1.CS(=O)(=O)O | 
11 µM | 61 µM | CN(C)c1nc(C(F)(F)F)nc2c1ncn2Cc1ccccc1 | 
0.2 µM | 250 µM | CNc1nc(C)nc2c1ncn2Cc1ccccc1F.CS(=O)(=O)O | 
121 µM | > 200 µM | Cl.Fc1ccccc1Cn1cnc2c(N3CCCCC3)ncnc21 | 
